Measured values from ChEMBL document CHEMBL4007452, “Discovery of an Orally Selective Inhibitor of Signal Transducer and Activator of Transcription 3 Using Advanced Multiple Ligand Simultaneous Docking” (J Med Chem, 2017).
Active and inactive are the calls of the source. The calls are words filed in the database; no cut-off is given here.

What was measured:
CCRF S-180 = experiment: Anticancer activity against […] cells xenografted in BALB/c nude mouse assessed as reduction in tumor weight at 1 mg/kg, ip measured after 21 days relative to vehicle control; assay type: functional; design: scale not given: the % may be the effect or the level left
Outline: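 Male mice, 4 weeks old, given s.c. flank S180 mouse sarcoma cells (3 x 10^6). From day 2, 10 mice per group received saline vehicle, oral drug at 5 mg/kg, or i.p. drug at 1 mg/kg, each dissolved in saline. Therapy ran 21 days; tumor weight and body weight were recorded.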

Mus musculus [1] = experiment: Toxicity in BALB/c nude mouse xenografted with […] S180 cells assessed as body weight loss at 1 mg/kg, ip after 13 days relative to vehicle control; assay type: organism-based; details: in vivo, 312 h
Mus musculus [2] = experiment: Toxicity in BALB/c nude mouse xenografted with […] S180 cells assessed as reduction in liver size at 1 mg/kg, ip after 21 days; assay type: organism-based; details: in vivo, 504 h
Mus musculus [3] = experiment: Toxicity in BALB/c nude mouse xenografted with […] S180 cells assessed as reduction in spleen size at 1 mg/kg, ip after 21 days; assay type: organism-based; details: in vivo, 504 h
Mus musculus [4] = experiment: Toxicity in BALB/c nude mouse xenografted with […] S180 cells assessed as reduction in kidney size at 1 mg/kg, ip after 21 days; assay type: organism-based; details: in vivo, 504 h
MDA-MB-231 [5] = experiment: Antiproliferative activity against human MDA-MB-231 cells after 24 hrs by MTT assay; assay type: functional, cell-based; details: MDA-MB-231, 24 h
Outline: (§1)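 Cells were seeded at 3000 per well and incubated 24 h at 37 °C. Compounds were added in triplicate with 10% FBS: 0.1-10 or 0.1-20 µM for cancer lines, 3.125-400 µM for MCF-10A. Viability was read by MTT absorbance at 595 nm, with IC50 fitted from the curves. DMSO stocks were 20 mM.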

[6] = Antiproliferative activity against human UW426 cells after 24 hrs by MTT assay; assay type: functional, cell-based; details: UW426, 24 h; outline: as §1
[7] = Antiproliferative activity against human UW288-1 cells after 24 hrs by MTT assay; assay type: functional, cell-based; details: UW288-1, 24 h; outline: as §1
[8] = Antiproliferative activity against human BkPC-3 cells after 24 hrs by MTT assay; assay type: functional, cell-based; details: BkPC-3, 24 h; outline: as §1
U2OS = experiment: Antiproliferative activity against human U2OS cells after 24 hrs by MTT assay; assay type: functional, cell-based; outline: as §1
[9] = target: Epidermal growth factor receptor (Homo sapiens) (UniProt P00533); experiment: Inhibition of EGFR in human MDA-MB-231 cells assessed as reduction in p-Akt level at 2.5 to 5 uM after 12 hrs by immunoblot analysis; assay type: cell-based
Sequence of Epidermal growth factor receptor (Homo sapiens) (P00533 whole entry): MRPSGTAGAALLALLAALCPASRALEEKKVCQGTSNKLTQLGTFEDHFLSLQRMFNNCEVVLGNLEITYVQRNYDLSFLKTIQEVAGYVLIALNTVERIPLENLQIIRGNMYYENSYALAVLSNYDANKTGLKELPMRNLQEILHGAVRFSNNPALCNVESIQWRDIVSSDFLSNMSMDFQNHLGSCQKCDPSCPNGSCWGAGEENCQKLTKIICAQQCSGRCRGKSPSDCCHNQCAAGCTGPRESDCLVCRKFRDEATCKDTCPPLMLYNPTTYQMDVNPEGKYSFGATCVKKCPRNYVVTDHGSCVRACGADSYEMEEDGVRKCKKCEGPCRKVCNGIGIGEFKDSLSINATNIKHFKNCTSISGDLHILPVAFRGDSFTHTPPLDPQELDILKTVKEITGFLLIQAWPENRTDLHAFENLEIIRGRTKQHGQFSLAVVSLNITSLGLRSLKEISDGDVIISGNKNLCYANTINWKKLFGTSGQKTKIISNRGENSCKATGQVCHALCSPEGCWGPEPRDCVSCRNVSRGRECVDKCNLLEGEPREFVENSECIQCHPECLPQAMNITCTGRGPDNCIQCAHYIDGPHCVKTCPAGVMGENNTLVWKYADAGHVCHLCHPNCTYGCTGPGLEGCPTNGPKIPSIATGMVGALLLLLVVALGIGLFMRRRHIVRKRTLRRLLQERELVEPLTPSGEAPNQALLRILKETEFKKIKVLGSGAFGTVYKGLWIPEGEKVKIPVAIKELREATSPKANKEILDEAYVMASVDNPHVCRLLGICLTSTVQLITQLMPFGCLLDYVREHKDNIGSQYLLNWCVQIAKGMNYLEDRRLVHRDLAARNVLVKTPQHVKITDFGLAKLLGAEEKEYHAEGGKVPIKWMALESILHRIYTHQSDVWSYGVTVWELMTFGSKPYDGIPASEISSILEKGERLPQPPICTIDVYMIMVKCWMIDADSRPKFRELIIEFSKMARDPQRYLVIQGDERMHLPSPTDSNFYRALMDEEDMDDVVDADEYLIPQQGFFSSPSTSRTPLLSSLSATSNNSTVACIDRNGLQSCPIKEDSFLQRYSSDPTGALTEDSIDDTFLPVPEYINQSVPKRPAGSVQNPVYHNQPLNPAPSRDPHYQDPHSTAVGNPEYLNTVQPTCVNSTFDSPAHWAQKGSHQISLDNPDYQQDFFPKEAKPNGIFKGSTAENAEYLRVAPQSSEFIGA
Outline: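 MDA-MB-231 cells at 60–80% confluence were treated 12 h with 10% FBS at 2.5-10 µM or 2.5-5 µM, against a DMSO control. Whole-cell lysates were immunoblotted, with bands quantified as percent of control.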

Mus musculus [10] = experiment: Toxicity in BALB/c nude mouse xenografted with human MDA-MB-231 cells assessed as reduction in body weight at 40 mg/kg, po administered for 32 days; assay type: organism-based; details: in vivo, 768 h
Outline: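 MDA-MB-231 cells (5 x 10^6) were implanted s.c. in the flank of 6-week-old female athymic BALB/c nude mice. Oral dosing started at a tumor volume of about 100 mm3, with 8 mice per group and a saline vehicle control. […] Body weight was tracked over the 32-day treatment.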

[11] = Terminal half life in Sprague-Dawley rat plasma at 1 mg/kg, iv measured after 24 hrs by UPLC analysis; assay type: ADME, organism-based; details: read-out: beta t1/2 (converted)
Outline: (§2)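 Rats dosed i.v. or p.o. Plasma concentrations followed from 2 min to 24 h after dosing. The bioanalytical method was validated to FDA guidelines for selectivity, linearity, LLOQ, accuracy, precision, recovery, matrix effect and stability.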

[12] = Tmax in Sprague-Dawley rat plasma at 1 mg/kg, iv measured after 24 hrs by UPLC analysis; assay type: ADME, organism-based; outline: as §2
[13] = Cmax in Sprague-Dawley rat plasma at 1 mg/kg, iv measured after 24 hrs by UPLC analysis; assay type: ADME, organism-based; design: dose 1 mg/kg, route intravenous
Outline: (§3)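 Rat plasma sampled from 2 min to 24 h after a single i.v. (1 mg/kg) or p.o. (10 mg/kg) dose. Parameters were derived from the concentration-time profiles. The bioanalytical method was validated to FDA guidelines for selectivity, linearity, LLOQ, accuracy, precision, recovery, matrix effect and stability.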

[14] = Initial plasma concentration in Sprague-Dawley rat at 1 mg/kg, iv measured after 24 hrs by UPLC analysis; assay type: ADME, organism-based; outline: as §3
[15] = AUC (0 to t) in Sprague-Dawley rat plasma at 1 mg/kg, iv measured after 24 hrs by UPLC analysis; assay type: ADME, organism-based; design: dose 1 mg/kg, time < 24 hr, route intravenous; outline: as §3
[16] = AUC (0 to infinity) in Sprague-Dawley rat plasma at 1 mg/kg, iv measured after 24 hrs by UPLC analysis; assay type: ADME, organism-based; design: dose 1 mg/kg, time infinity, route intravenous; outline: as §3
[17] = Apparent volume of distribution in Sprague-Dawley rat plasma at 1 mg/kg, iv measured after 24 hrs by UPLC analysis; assay type: ADME, organism-based; details: read-out: Vz; outline: as §3
Rattus norvegicus [18] = experiment: AUMC (0 to t) in Sprague-Dawley rat plasma at 1 mg/kg, iv measured after 24 hrs by UPLC analysis; assay type: ADME, organism-based; details: in vivo; outline: as §3
Rattus norvegicus [19] = experiment: AUMC (0 to infinity) in Sprague-Dawley rat plasma at 1 mg/kg, iv measured after 24 hrs by UPLC analysis; assay type: ADME, organism-based; details: in vivo; outline: as §3
[20] = MRT (0 to t) in Sprague-Dawley rat plasma at 1 mg/kg, iv measured after 24 hrs by UPLC analysis; assay type: ADME, organism-based; outline: as §3
[21] = MRT (0 to infinity) in Sprague-Dawley rat plasma at 1 mg/kg, iv measured after 24 hrs by UPLC analysis; assay type: ADME, organism-based; outline: as §3
[22] = Oral bioavailability in Sprague-Dawley rat at 10 mg/kg measured after 24 hrs by UPLC analysis; assay type: ADME, organism-based; details: in vivo
[23] = Terminal half life in Sprague-Dawley rat plasma at 10 mg/kg, po measured after 24 hrs by UPLC analysis; assay type: ADME, organism-based; details: read-out: beta t1/2 (converted); outline: as §2
[24] = Tmax in Sprague-Dawley rat plasma at 10 mg/kg, po measured after 24 hrs by UPLC analysis; assay type: ADME, organism-based; outline: as §2
[25] = Cmax in Sprague-Dawley rat plasma at 10 mg/kg, po measured after 24 hrs by UPLC analysis; assay type: ADME, organism-based; design: dose 10 mg/kg, route oral; outline: as §3
[26] = AUC (0 to t) in Sprague-Dawley rat plasma at 10 mg/kg, po measured after 24 hrs by UPLC analysis; assay type: ADME, organism-based; design: time < 24 hr, dose 10 mg/kg, route oral; outline: as §3
[27] = AUC (0 to infinity) in Sprague-Dawley rat plasma at 10 mg/kg, po measured after 24 hrs by UPLC analysis; assay type: ADME, organism-based; design: dose 10 mg/kg, route oral, time infinity; outline: as §3
Rattus norvegicus [28] = experiment: Apparent volume of distribution in Sprague-Dawley rat plasma at 10 mg/kg, po measured after 24 hrs by UPLC analysis; assay type: ADME, organism-based; details: in vivo; outline: as §3
Rattus norvegicus [29] = experiment: AUMC (0 to t) in Sprague-Dawley rat plasma at 10 mg/kg, po measured after 24 hrs by UPLC analysis; assay type: ADME, organism-based; details: in vivo; outline: as §3
Rattus norvegicus [30] = experiment: AUMC (0 to infinity) in Sprague-Dawley rat plasma at 10 mg/kg, po measured after 24 hrs by UPLC analysis; assay type: ADME, organism-based; details: in vivo; outline: as §3
[31] = MRT (0 to t) in Sprague-Dawley rat plasma at 10 mg/kg, po measured after 24 hrs by UPLC analysis; assay type: ADME, organism-based; outline: as §3
[32] = MRT (0 to infinity) in Sprague-Dawley rat plasma at 10 mg/kg, po measured after 24 hrs by UPLC analysis; assay type: ADME, organism-based; outline: as §3
MDA-MB-231 [33] = experiment: Anticancer activity against human MDA-MB-231 cells xenografted in BALB/c nude mouse assessed as reduction in tumor volume at 40 mg/kg, po qd; assay type: functional, organism-based
Outline: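 Female athymic BALB/c nude mice, 6 weeks old, bearing s.c. flank MDA-MB-231 xenografts (5 x 10^6 cells). Dosing began at about 100 mm3 tumor volume; 8 mice per group, one tumor each. Drug was given orally in saline, with a saline vehicle control, for 32 days. Caliper L and W measured every other day; volume = 0.5236×L×W².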

Mus musculus [34] = experiment: Toxicity in BALB/c nude mouse xenografted with human MDA-MB-231 cells assessed as heart damage at 40 mg/kg, po qd administered for 32 days by H&E staining based light microscopy; assay type: organism-based; details: in vivo, 768 h
Outline: (§4)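 6-week-old female athymic SPF BALB/c nude mice received 5 x 10^6 MDA-MB-231 cells s.c. in the flank. Oral treatment began once tumors reached about 100 mm3, with 8 mice per group and a saline vehicle control. […] Treatment lasted 32 days. Heart, liver, spleen, lung and kidney were fixed 48 h in 10% neutral-buffered formaldehyde, paraffin-embedded, cut at 5 µm, H&E-stained and examined by light microscopy.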

Mus musculus [35] = experiment: Toxicity in BALB/c nude mouse xenografted with human MDA-MB-231 cells assessed as liver damage at 40 mg/kg, po qd administered for 32 days by H&E staining based light microscopy; assay type: organism-based; details: in vivo, 768 h; outline: as §4
Mus musculus [36] = experiment: Toxicity in BALB/c nude mouse xenografted with human MDA-MB-231 cells assessed as spleen damage at 40 mg/kg, po qd administered for 32 days by H&E staining based light microscopy; assay type: organism-based; details: in vivo, 768 h; outline: as §4
Mus musculus [37] = experiment: Toxicity in BALB/c nude mouse xenografted with human MDA-MB-231 cells assessed as lung damage at 40 mg/kg, po qd administered for 32 days by H&E staining based light microscopy; assay type: organism-based; details: in vivo, 768 h; outline: as §4
Mus musculus [38] = experiment: Toxicity in BALB/c nude mouse xenografted with human MDA-MB-231 cells assessed as kidney damage at 40 mg/kg, po qd administered for 32 days by H&E staining based light microscopy; assay type: organism-based; details: in vivo, 768 h; outline: as §4

COc1cccc2c1C(=O)c1c(O)c3c(c(O)c1C2=O)C[C@@](O)(C(=O)CO)C[C@@H]3O[C@H]1C[C@H](N)[C@H](O)[C@H](C)O1 [DOXORUBICIN]
Activity (CCRF S-180): 52.23%
Activity (Mus musculus [1]): 21.01%
Activity (Mus musculus [2]): Toxic
Activity (Mus musculus [3]): Toxic
Activity (Mus musculus [4]): Toxic

CN(CC(=O)N(Cc1ccc(C2CCCCC2)cc1)c1ccc(C(=O)O)c(O)c1)S(=O)(=O)c1c(F)c(F)c(F)c(F)c1F
IC50 (MDA-MB-231 [5]): 6.8 µM
IC50 [6]: 10.2 µM
IC50 [7]: 9.8 µM
IC50 [8]: 6.9 µM
IC50 (U2OS): 8.3 µM
inhibition [9]: Active

COc1cc2ncnc(Nc3ccc(F)c(Cl)c3)c2cc1OCCCN1CCOCC1 [GEFITINIB]
Activity (Mus musculus [10]): Non-Toxic
half-life [11]: 2.39 h
Tmax [12]: 1.98 min
Cmax [13]: 621 ng/mL
C0 at 24 h [14]: 715 ng/mL
AUC(0-t) at 24 h [15]: 491 ng·h/mL
AUC(0-inf) [16]: 501 ng·h/mL
Vd [17]: 6.68 L/kg
AUMCt (Rattus norvegicus [18]): 1098 hr2.ng/ml
AUMC (Rattus norvegicus [19]): 1261.5 hr2.ng/ml
MRT last at 24 h [20]: 2.12 h
MRT inf [21]: 2.4 h
bioavailability [22]: 47.4%
half-life [23]: 2.17 h
Tmax [24]: 1 h
Cmax [25]: 1200 ng/mL
AUC(0-t) at 24 h [26]: 2360 ng·h/mL
AUC(0-inf) [27]: 2370 ng·h/mL
Vz (Rattus norvegicus [28]): 13.2387 L/kg
AUMCt (Rattus norvegicus [29]): 5649.7 hr2.ng/ml
AUMC (Rattus norvegicus [30]): 5903.9 hr2.ng/ml
MRT last at 24 h [31]: 2.4 h
MRT inf [32]: 2.49 h
Activity (MDA-MB-231 [33]): Active
Activity (Mus musculus [34]): Non-Toxic
Activity (Mus musculus [35]): Non-Toxic
Activity (Mus musculus [36]): Non-Toxic
Activity (Mus musculus [37]): Non-Toxic
Activity (Mus musculus [38]): Non-Toxic
